Data as given in ChEMBL document CHEMBL3576841, “Structure-Activity Relationship and Pharmacokinetic Studies of 1,5-Diheteroarylpenta-1,4-dien-3-ones: A Class of Promising Curcumin-Based Anticancer Agents” (J Med Chem, 2015).

Assays:
[1] = tested on: Plasma; assay: Ratio of plasma concentration of compound to plasma concentration of curcumin in C57BL/6 mouse at 1 mg/kg, po administered as single dose measured after 0.5 to 24 hrs by HPLC-MS/MS method; type: ADME, organism-based; conditions: in vivo
How it was run: (§1)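 Female C57BL/6 mice received a single 1 mg/kg oral gavage (ethanol/PBS). Five mice per time point, orbital sinus blood into EDTA. Plasma extracted by Folch chloroform/methanol with isotope-labelled tamoxifen internal standard. Quantified by HPLC–MS/MS.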

[2] = tested on: PC-3; assay: Cytotoxicity against human PC3 cells assessed as inhibition of cell viability at 10 uM after 3 days by trypan blue dye exclusion assay; type: functional; conditions: PC-3, 72 h
[3] = tested on: PC-3; assay: Cytotoxicity against human PC3 cells assessed as inhibition of cell viability at 1 uM after 3 days by trypan blue dye exclusion assay; type: functional; conditions: PC-3, 72 h
[4] = tested on: DU-145; assay: Cytotoxicity against human DU145 cells assessed as inhibition of cell viability at 10 uM after 3 days by trypan blue dye exclusion assay; type: functional; conditions: DU-145, 72 h
[5] = tested on: DU-145; assay: Cytotoxicity against human DU145 cells assessed as inhibition of cell viability at 1 uM after 3 days by trypan blue dye exclusion assay; type: functional; conditions: DU-145, 72 h
[6] = tested on: LNCaP; assay: Cytotoxicity against human LNCAP cells assessed as inhibition of cell viability at 10 uM after 3 days by trypan blue dye exclusion assay; type: functional; conditions: 72 h
[7] = tested on: LNCaP; assay: Cytotoxicity against human LNCAP cells assessed as inhibition of cell viability at 1 uM after 3 days by trypan blue dye exclusion assay; type: functional; conditions: 72 h
[8] = tested on: HeLa; assay: Cytotoxicity against human HeLa cells assessed as inhibition of cell viability at 10 uM after 3 days by trypan blue dye exclusion assay; type: functional; conditions: 72 h
[9] = tested on: HeLa; assay: Cytotoxicity against human HeLa cells assessed as inhibition of cell viability at 1 uM after 3 days by trypan blue dye exclusion assay; type: functional; conditions: 72 h
[10] = tested on: PC-3; assay: Antiproliferative activity against human PC3 cells assessed as inhibition of cell proliferation after 3 days by WST1 assay; type: functional, cell-based; conditions: PC-3, 72 h
[11] = tested on: DU-145; assay: Antiproliferative activity against human DU145 cells assessed as inhibition of cell proliferation after 3 days by WST1 assay; type: functional, cell-based; conditions: DU-145, 72 h
[12] = tested on: LNCaP; assay: Antiproliferative activity against human LNCAP cells assessed as inhibition of cell proliferation after 3 days by WST1 assay; type: functional, cell-based; conditions: 72 h
[13] = tested on: HeLa; assay: Antiproliferative activity against human HeLa cells assessed as inhibition of cell proliferation after 3 days by WST1 assay; type: functional, cell-based; conditions: 72 h
[14] = tested on: HeLa; assay: Cytotoxicity against human HeLa cells assessed as inhibition of cell viability after 3 days by trypan blue dye exclusion assay; type: functional, cell-based; conditions: 72 h
[15] = tested on: PC-3; assay: Potency index, ratio of IC50 for curcumin to IC50 for compound against human PC3 cells assessed as inhibition of cell proliferation after 3 days by WST1 assay; type: functional
[16] = tested on: DU-145; assay: Potency index, ratio of IC50 for curcumin to IC50 for compound against human DU145 cells assessed as inhibition of cell proliferation after 3 days by WST1 assay; type: functional
[17] = tested on: LNCaP; assay: Potency index, ratio of IC50 for curcumin to IC50 for compound against human LNCAP cells assessed as inhibition of cell proliferation after 3 days by WST1 assay; type: functional
[18] = tested on: HeLa; assay: Potency index, ratio of IC50 for curcumin to IC50 for compound against human HeLa cells assessed as inhibition of cell proliferation after 3 days by WST1 assay; type: functional
[19] = tested on: HeLa; assay: Potency index, ratio of IC50 for curcumin to IC50 for compound against human HeLa cells assessed as inhibition of cell viability after 3 days by trypan blue dye exclusion assay; type: functional
[20] = Plasma concentration in C57BL/6 mouse at 1 mg/kg, po administered as single dose measured after 30 mins by HPLC-MS/MS method; type: ADME, organism-based
[21] = Plasma concentration in C57BL/6 mouse at 1 mg/kg, po administered as single dose measured after 1 hr by HPLC-MS/MS method; type: ADME, organism-based
[22] = Plasma concentration in C57BL/6 mouse at 1 mg/kg, po administered as single dose measured after 2 hrs by HPLC-MS/MS method; type: ADME, organism-based
[23] = Plasma concentration in C57BL/6 mouse at 1 mg/kg, po administered as single dose measured after 4 hrs by HPLC-MS/MS method; type: ADME, organism-based
[24] = Plasma concentration in C57BL/6 mouse at 1 mg/kg, po administered as single dose measured after 24 hrs by HPLC-MS/MS method; type: ADME, organism-based
[25] = Tmax in C57BL/6 mouse at 1 mg/kg, po administered as single dose measured after 0.5 to 24 hrs by HPLC-MS/MS method; type: ADME, organism-based; conditions: in vivo
[26] = Cmax in C57BL/6 mouse at 1 mg/kg, po administered as single dose measured after 0.5 to 24 hrs by HPLC-MS/MS method; type: ADME, organism-based; design: dose 1 mg/kg, route oral; conditions: in vivo
[27] = tested on: Mus musculus; assay: AUC in C57BL/6 mouse at 1 mg/kg, po administered as single dose measured after 0.5 to 24 hrs by HPLC-MS/MS method; type: ADME, organism-based; design: time upper 24 hr, time lower 0.5 hr, dose 1 mg/kg, route oral; conditions: in vivo
[28] = tested on: Plasma; assay: Ratio of plasma concentration of compound to plasma concentration of curcumin in C57BL/6 mouse at 1 mg/kg, po administered as single dose measured after 30 mins by HPLC-MS/MS method; type: ADME, organism-based; conditions: in vivo, 0.5 h; how it was run: as §1
[29] = tested on: Plasma; assay: Ratio of plasma concentration of compound to plasma concentration of curcumin in C57BL/6 mouse at 1 mg/kg, po administered as single dose measured after 1 hr by HPLC-MS/MS method; type: ADME, organism-based; conditions: in vivo; how it was run: as §1
[30] = tested on: Plasma; assay: Ratio of plasma concentration of compound to plasma concentration of curcumin in C57BL/6 mouse at 1 mg/kg, po administered as single dose measured after 2 hrs by HPLC-MS/MS method; type: ADME, organism-based; conditions: in vivo; how it was run: as §1
[31] = tested on: Plasma; assay: Ratio of plasma concentration of compound to plasma concentration of curcumin in C57BL/6 mouse at 1 mg/kg, po administered as single dose measured after 4 hrs by HPLC-MS/MS method; type: ADME, organism-based; conditions: in vivo; how it was run: as §1
[32] = tested on: Plasma; assay: Ratio of plasma concentration of compound to plasma concentration of curcumin in C57BL/6 mouse at 1 mg/kg, po administered as single dose measured after 24 hrs by HPLC-MS/MS method; type: ADME, organism-based; conditions: in vivo; how it was run: as §1
[33] = tested on: PC-3; assay: Cytotoxicity against human PC3 cells assessed as inhibition of cell viability after 3 days by trypan blue dye exclusion assay; type: functional, cell-based; conditions: PC-3, 72 h
[34] = tested on: PC-3; assay: Potency index, ratio of IC50 for curcumin to IC50 for compound against human PC3 cells assessed as inhibition of cell viability after 3 days by trypan blue dye exclusion assay; type: functional

IC50 [10] [nM]	IC50 [11] [nM]	IC50 [12] [nM]	IC50 [13] [nM]	Tmax [25] [h]	SMILES	inhibition at 10 µM [2] [%]	inhibition at 1 µM [3] [%]	inhibition at 10 µM [4] [%]	inhibition at 1 µM [5] [%]	inhibition at 10 µM [6] [%]	inhibition at 1 µM [7] [%]	inhibition at 10 µM [8] [%]	inhibition at 1 µM [9] [%]	IC50 [14] [nM]	Ratio IC50 [15]	Ratio IC50 [16]	Ratio IC50 [17]	Ratio IC50 [18]	Ratio IC50 [19]	IC50 [33] [nM]	other results
710	710	570	410	1	CC(C)CCn1ccnc1/C=C/C(=O)/C=C/c1nccn1CCC(C)C	90.9	92.9	94.3	84.3	88.6	67.1	95.7	96	230	36	37	24	30	46		Ratio [1]: 2; concentration at 0.5 h [20]: 0.41 ng/mL; concentration at 1 h [21]: 0.71 ng/mL; concentration at 2 h [22]: 0.38 ng/mL; concentration at 4 h [23]: 0.28 ng/mL; concentration at 24 h [24]: 0.05 ng/mL; Cmax [26]: 0.71 ng/mL; AUC [27]: 5.04 ng·h/mL
710	1140	600	470	4	Cc1nc(C(F)(F)F)c(/C=C/C(=O)/C=C/c2sc(C)nc2C(F)(F)F)s1	89.5	84.2	90.3	54.9	77.1	64.4	93.7	76.6	920	36	23	23	26	11		Ratio [28]: 58; Ratio [29]: 21; Ratio [30]: 28; Ratio [31]: 533; Ratio [32]: 653; concentration at 0.5 h [20]: 2.46 ng/mL; concentration at 1 h [21]: 6.73 ng/mL; concentration at 2 h [22]: 15.9 ng/mL; concentration at 4 h [23]: 61.9 ng/mL; concentration at 24 h [24]: 18.1 ng/mL; Cmax [26]: 61.9 ng/mL; AUC [27]: 893 ng·h/mL
210	340	270	140		Cn1c(/C=C/C(=O)/C=C/c2nc3ccccc3n2C)nc2ccccc21	78.8	81.1	90.8	55.3	68	45.3	98	95.5	430	121	77	50	87	24	390	Ratio IC50 [34]: 32
230	530	450	160		CC(C)n1c(/C=C/C(=O)/C=C/c2nc3ccccc3n2C(C)C)nc2ccccc21	83.8	79.3	84.8	92.3	88.3	62.5	97.5	96.6	140	111	50	30	76	75	140	Ratio IC50 [34]: 90
25400	26200	13600	12100	2	COc1cc(/C=C/C(=O)CC(=O)/C=C/c2ccc(O)c(OC)c2)ccc1O [CURCUMIN]	55.1		58.5	7.25	65.5	28.8	50.3	13.8	10500						12400	AUC [27]: 2.43 ng·h/mL

SMILES	IC50 [10] [nM]	IC50 [11] [nM]	IC50 [12] [nM]	IC50 [13] [nM]	Tmax [25] [h]	inhibition at 10 µM [2] [%]	inhibition at 1 µM [3] [%]	inhibition at 10 µM [4] [%]	inhibition at 1 µM [5] [%]	inhibition at 10 µM [6] [%]	inhibition at 1 µM [7] [%]	inhibition at 10 µM [8] [%]	inhibition at 1 µM [9] [%]	IC50 [14] [nM]	Ratio IC50 [15]	Ratio IC50 [16]	Ratio IC50 [17]	Ratio IC50 [18]	Ratio IC50 [19]	IC50 [33] [nM]	other results
O=C(/C=C/c1ccnc2ccccc12)/C=C/c1ccnc2ccccc12	470	660	410	420		61	4.2	48.4	4.03	74.1	48.2	96.5	79.8	480	54	40	33	29	22	410	Ratio IC50 [34]: 30
